# Active and inactive are the calls of the source. The rule behind the calls is not given here.
# Key:
# Escherichia coli [1] = assay: Antibacterial activity against Escherichia coli MG1655 grown as planktonic cells after 24 hrs by agar dilution method; format: functional; conditions: K-12 substr. MG1655, 24 h
# Escherichia coli [2] = assay: Antibacterial activity against Escherichia coli MG1655 grown as biofilms after 24 hrs by agar dilution method; format: functional; conditions: K-12 substr. MG1655, 24 h
# In short: (§1)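 Biofilm MIC: cultures diluted to OD600 0.1 in LB, grown in PVC 96-well plates 24 h at 37°C without shaking; antibiotic added directly without washing as 10-fold dilutions, then 24 h more.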
# Escherichia coli [3] = assay: Antibacterial activity against Escherichia coli MG1655 harboring plasmid pBR322 carrying blaTEM-1 and tetA(C) genes grown as planktonic cells after 24 hrs by agar dilution method; conditions: K-12 substr. MG1655, 24 h
# Escherichia coli [4] = assay: Antibacterial activity against Escherichia coli MG1655 grown as biofilms harboring plasmid pBR322 carrying blaTEM-1 and tetA(C) genes after 24 hrs by agar dilution method; format: functional; in short: as §1
# Escherichia coli [5] = assay: Antibacterial activity against Escherichia coli OCL62 grown as planktonic cells after 24 hrs by agar dilution method; format: functional; conditions: OCL62, 24 h
# Escherichia coli [6] = assay: Antibacterial activity against Escherichia coli OCL62 grown as biofilms after 24 hrs by agar dilution method; format: functional; conditions: OCL62, 24 h; in short: as §1
# Escherichia coli [7] = assay: Antibacterial activity against Escherichia coli MG1655 harboring grown as biofilms plasmid pBR322 carrying blaTEM-1 and tetA(C) genes assessed as decrease in bacterial biofilms formation at 5 ug/ml by GFP assay; format: functional; conditions: K-12 substr. MG1655
# Escherichia coli [8] = assay: Antibacterial activity against Escherichia coli MG1655 grown as biofilms harboring plasmid pBR322 carrying blaTEM-1 and tetA(C) genes assessed as reduction in bacterial biofilms formation; format: functional; conditions: K-12 substr. MG1655
# In short: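 Biofilms grown in LB on PVC 96-well plates (inoculum OD600 0.1, 24 h, 37°C, static), then antibiotic added as 10-fold dilutions for 24 h. Eight replicates per condition, four independent experiments.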
# Escherichia coli [9] = assay: Antibacterial activity against Escherichia coli MG1655 grown as planktonic cells harboring plasmid pBR322 carrying blaTEM-1 and tetA(C) genes assessed as reduction in bacterial biofilms formation; format: functional; conditions: K-12 substr. MG1655
# Escherichia coli [10] = assay: Antibacterial activity against Escherichia coli MG1655 grown as biofilms assessed as inhibition of bacterial biofilms formation at 5 to 500 ug/ml; format: functional; conditions: K-12 substr. MG1655
# In short: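 MG1655 biofilms grown in LB in PVC 96-well plates from early-stationary cultures diluted to OD600 0.1, static 24 h at 37°C. Antibiotic added unwashed as 10-fold dilutions (0.0000005–500 μg/ml) for another 24 h.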
# Escherichia coli [11] = assay: Antibacterial activity against Escherichia coli OCL62 grown as biofilms harboring plasmid pBR322 carrying blaTEM-1 and tetA(C) genes after 24 hrs by crystal violet staining method; conditions: OCL62, 24 h
# Escherichia coli [12] = assay: Antibacterial activity against Escherichia coli OCL62 harboring plasmid pBR322 carrying blaTEM-1 and tetA(C) genes grown as planktonic cells after 24 hrs by broth microdilution method; conditions: OCL62, 24 h
molecule,measurement,setting,value
CC1(C)S[C@@H]2[C@H](NC(=O)[C@H](N)c3ccccc3)C(=O)N2[C@H]1C(=O)O [AMPICILLIN],MIC,Escherichia coli [1],0.5 mg/L
same,MIC,Escherichia coli [2],5 mg/L
same,MIC,Escherichia coli [3],500 mg/L
same,MIC,"Escherichia coli [4]; K-12 substr. MG1655, 24 h",5 mg/L
same,MIC,Escherichia coli [5],5 mg/L
same,MIC,Escherichia coli [6],5 mg/L
same,inhibition,Escherichia coli [7],Active
same,inhibition,Escherichia coli [8],Active
same,inhibition,Escherichia coli [9],inactive
same,Activity,Escherichia coli [10],Active
same,MIC,Escherichia coli [11],50 mg/L
same,MIC,Escherichia coli [12],5 mg/L
O=C(N[C@H](CO)[C@H](O)c1ccc([N+](=O)[O-])cc1)C(Cl)Cl [CHLORAMPHENICOL],MIC,Escherichia coli [3],0.5 mg/L
same,MIC,"Escherichia coli [4]; K-12 substr. MG1655, 24 h",5 mg/L
CC[C@H]1OC(=O)[C@H](C)[C@@H](O[C@H]2C[C@@](C)(OC)[C@@H](O)[C@H](C)O2)[C@H](C)[C@@H](O[C@@H]2O[C@H](C)C[C@H](N(C)C)[C@H]2O)[C@](C)(O)C[C@@H](C)C(=O)[C@H](C)[C@@H](O)[C@]1(C)O [ERYTHROMYCIN],MIC,Escherichia coli [3],0.5 mg/L
same,MIC,"Escherichia coli [4]; K-12 substr. MG1655, 24 h",5 mg/L
NC[C@H]1O[C@H](O[C@H]2[C@H](O)[C@@H](O[C@H]3O[C@H](CO)[C@@H](O)[C@H](N)[C@H]3O)[C@H](N)C[C@@H]2N)[C@H](O)[C@@H](O)[C@@H]1O [KANAMYCIN],MIC,"Escherichia coli [4]; K-12 substr. MG1655, 24 h",0.5 mg/L
CC1(C)S[C@@H]2[C@H](NC(=O)Cc3ccccc3)C(=O)N2[C@H]1C(=O)O [PENICILLIN G],MIC,Escherichia coli [3],5 mg/L
same,MIC,"Escherichia coli [4]; K-12 substr. MG1655, 24 h",0.5 mg/L
CN(C)[C@@H]1C(O)=C(C(N)=O)C(=O)[C@@]2(O)C(O)=C3C(=O)c4c(O)cccc4[C@@](C)(O)[C@H]3C[C@@H]12 [TETRACYCLINE],MIC,Escherichia coli [1],0.5 mg/L
same,MIC,Escherichia coli [2],500 mg/L
same,MIC,Escherichia coli [3],500 mg/L
same,MIC,"Escherichia coli [4]; K-12 substr. MG1655, 24 h",> 500 mg/L
same,inhibition,Escherichia coli [7],Active
same,Activity,Escherichia coli [10],Active
GENTAMICIN,MIC,Escherichia coli [4]; K-12 substr. MG1655,0.005 mg/L

# Source: ChEMBL document CHEMBL1671674, “Induction of multidrug resistance mechanism in Escherichia coli biofilms by interplay between tetracycline and ampicillin resistance genes” (2009)
